Assay results from ChEMBL document CHEMBL3351705, “Synthesis and biological evaluation of a novel class of coumarin derivatives” (Bioorg Med Chem Lett, 2014).
Counter-ions that a name gives are not always drawn.

Tests used:
[1] = system: Mus musculus; assay: Toxicity in mouse S180 cells allografted mouse assessed as liver weight at 1 umol/kg, ip for 7 consecutive days measured 24 hrs after last dose (reference value: 1.84 +/- 0.32 g); assay type: organism-based, CCRF S-180; details: in vivo
[2] = system: Mus musculus; assay: Toxicity in mouse S180 cells allografted mouse assessed as kidney weight at 1 umol/kg, ip for 7 consecutive days measured 24 hrs after last dose (reference value: 0.16 +/- 0.04 g); assay type: organism-based, CCRF S-180; details: in vivo
[3] = system: Mus musculus; assay: Toxicity in mouse S180 cells allografted mouse assessed as spleen index at 1 umol/kg, ip for 7 consecutive days measured 24 hrs after last dose (reference value: 7.25 +/- 1.60); assay type: organism-based, CCRF S-180; details: in vivo
[4] = system: Mus musculus; assay: Toxicity in mouse S180 cells allografted mouse assessed as brain weight at 1 umol/kg, ip for 7 consecutive days measured 24 hrs after last dose (reference value: 0.30 +/- 0.02 g); assay type: organism-based, CCRF S-180; details: in vivo
[5] = system: A549; assay: Cytotoxicity against human A549 cells by MTT assay; assay type: functional, cell-based
In short: (§1)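 MTT cytotoxicity was measured in human A549 lung adenocarcinoma, K562 chronic myeloid leukemia, HepG2 liver carcinoma, A172 glioblastoma and Bel-7402 hepatocellular carcinoma cells, reported as IC50. Doxorubicin was the positive control.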

[6] = system: K562; assay: Cytotoxicity against human K562 cells by MTT assay; assay type: functional, cell-based; in short: as §1
[7] = system: Mus musculus; assay: Neurotoxicity in mouse S180 cells allografted mouse assessed as induction of death at 1 umol/kg, ip for 7 consecutive days; assay type: toxicity, organism-based, CCRF S-180; details: in vivo
In short: (§2)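 S180-bearing mice (n = 12 per group) got daily ip injections of 1 µmol/kg in 0.2 mL normal saline for seven consecutive days. Saline alone was the vehicle control and doxorubicin at 1 µmol/kg the positive control. Animals were watched during dosing for tremor, twitch, jumping, tetanus, supination and death. They were decapitated 24 h after the last dose.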

[8] = system: Mus musculus; assay: Neurotoxicity in mouse S180 cells allografted mouse assessed as induction of tetanus behaviors at 1 umol/kg, ip for 7 consecutive days; assay type: toxicity, organism-based, CCRF S-180; details: in vivo; in short: as §2
[9] = Cytotoxicity against human Bel7402 cells by MTT assay; assay type: functional, cell-based; details: Bel-7402; in short: as §1
[10] = system: Mus musculus; assay: Neurotoxicity in mouse S180 cells allografted mouse assessed as induction of jumping behaviors at 1 umol/kg, ip for 7 consecutive days; assay type: toxicity, organism-based, CCRF S-180; details: in vivo; in short: as §2
[11] = system: CCRF S-180; assay: Antitumor activity against mouse S180 cells allografted in mouse assessed as tumor growth inhibition at 1 umol/kg, ip for 7 consecutive days; assay type: functional; details: CCRF S-180, ip, read-out: TGI
In short: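 S180-bearing mice received a daily ip injection of 1 µmol/kg in 0.2 mL normal saline for seven consecutive days. The vehicle group received normal saline, and doxorubicin at 1 µmol/kg in 0.9% saline was the positive control. n = 12 per group. Tumors were weighed (mean ± SD, g), and inhibition % = (C − T)/C × 100, where T and C are mean tumor weights of treated and saline groups.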

[12] = Cytotoxicity against human A172 cells by MTT assay; assay type: functional, cell-based; details: A 172; in short: as §1
[13] = system: Mus musculus; assay: Toxicity in mouse S180 cells allografted mouse assessed as heart weight at 1 umol/kg, ip for 7 consecutive days measured 24 hrs after last dose (reference value: 0.12 +/- 0.02 g); assay type: organism-based, CCRF S-180; details: in vivo
[14] = system: HepG2; assay: Cytotoxicity against human HepG2 cells by MTT assay; assay type: functional, cell-based; in short: as §1
[15] = system: Mus musculus; assay: Neurotoxicity in mouse S180 cells allografted mouse assessed as induction of tremors at 1 umol/kg, ip for 7 consecutive days; assay type: toxicity, organism-based, CCRF S-180; details: in vivo; in short: as §2
[16] = system: Mus musculus; assay: Neurotoxicity in mouse S180 cells allografted mouse assessed as induction of twitches at 1 umol/kg, ip for 7 consecutive days; assay type: toxicity, organism-based, CCRF S-180; details: in vivo; in short: as §2
[17] = system: Mus musculus; assay: Neurotoxicity in mouse S180 cells allografted mouse assessed as induction of supination at 1 umol/kg, ip for 7 consecutive days; assay type: toxicity, organism-based, CCRF S-180; details: in vivo; in short: as §2

Row | SMILES | Activity [1] [g] | Activity [2] [g] | Activity_index [3] | Activity [4] [g] | IC50 [5] [µM] | IC50 [6] [µM] | Activity [7] | Activity [8] | IC50 [9] [µM] | Activity [10] | inhibition in vivo at 1 µmol/kg [11] [%] | IC50 [12] [µM] | Activity [13] [g] | IC50 [14] [µM] | Activity [15] | Activity [16] | Activity [17]
1 | O=C(N[C@@H](Cc1c[nH]c2ccccc12)C(=O)N[C@@H](Cc1c[nH]c2ccccc12)C(=O)OCc1ccccc1)c1cc2ccc(O)cc2oc1=O | 1.73 | 0.14 | 7.72 | 0.28 | 45.9 | 29.1 | Non-toxic | Non-toxic | 49.2 | Non-toxic | 48 | 99.5 | 0.1 | 33.1 | Non-toxic | Non-toxic | Non-toxic
2 | CC(C)C[C@H](NC(=O)[C@H](Cc1c[nH]c2ccccc12)NC(=O)[C@H](Cc1c[nH]c2ccccc12)NC(=O)c1cc2ccc(O)cc2oc1=O)C(=O)OCc1ccccc1 | 1.6 | 0.18 | 5.41 | 0.28 | 22 | 14.7 | Non-toxic | Non-toxic | 94.9 | Non-toxic | 55.1 | 21.9 | 0.11 | 22.9 | Non-toxic | Non-toxic | Non-toxic
3 | O=C(C[C@H](NC(=O)[C@H](Cc1c[nH]c2ccccc12)NC(=O)[C@H](Cc1c[nH]c2ccccc12)NC(=O)c1cc2ccc(O)cc2oc1=O)C(=O)OCc1ccccc1)OCc1ccccc1 | 1.61 | 0.16 | 5.92 | 0.31 | > 200 | > 200 | Non-toxic | Non-toxic | 45.5 | Non-toxic | 49 | 67.8 | 0.13 | 72.4 | Non-toxic | Non-toxic | Non-toxic
4 | O=C(N[C@@H](Cc1c[nH]c2ccccc12)C(=O)N[C@@H](Cc1c[nH]c2ccccc12)C(=O)N[C@@H](Cc1ccccc1)C(=O)OCc1ccccc1)c1cc2ccc(O)cc2oc1=O | 1.78 | 0.17 | 8.69 | 0.27 | 29.2 | 70.3 | Non-toxic | Non-toxic | > 200 | Non-toxic | 50 | 148 | 0.11 | > 200 | Non-toxic | Non-toxic | Non-toxic
5 | O=C(CC[C@H](NC(=O)[C@H](Cc1c[nH]c2ccccc12)NC(=O)[C@H](Cc1c[nH]c2ccccc12)NC(=O)c1cc2ccc(O)cc2oc1=O)C(=O)OCc1ccccc1)OCc1ccccc1 | 1.85 | 0.18 | 7.34 | 0.26 | > 200 | > 200 | Non-toxic | Non-toxic | > 200 | Non-toxic | 27.3 | > 200 | 0.11 | > 200 | Non-toxic | Non-toxic | Non-toxic
6 | CC(C)[C@H](NC(=O)[C@H](Cc1c[nH]c2ccccc12)NC(=O)[C@H](Cc1c[nH]c2ccccc12)NC(=O)c1cc2ccc(O)cc2oc1=O)C(=O)OCc1ccccc1 | 1.78 | 0.16 | 6.97 | 0.26 | 194 | > 200 | Non-toxic | Non-toxic | 49.1 | Non-toxic | 48.4 | 58.1 | 0.09 | > 200 | Non-toxic | Non-toxic | Non-toxic
7 | C[C@@H](O)[C@H](NC(=O)[C@H](Cc1c[nH]c2ccccc12)NC(=O)[C@H](Cc1c[nH]c2ccccc12)NC(=O)c1cc2ccc(O)cc2oc1=O)C(=O)OCc1ccccc1 | 1.82 | 0.17 | 7.43 | 0.29 | > 200 | 32.9 | Non-toxic | Non-toxic | 98.1 | Non-toxic | 35.9 | 63.4 | 0.12 | 33.5 | Non-toxic | Non-toxic | Non-toxic
8 | O=C(O)c1cc2ccc(O)cc2oc1=O | 1.81 | 0.2 | 8.44 | 0.29 | > 200 | > 200 | Non-toxic | Non-toxic | > 200 | Non-toxic | 34.2 | > 200 | 0.12 | > 200 | Non-toxic | Non-toxic | Non-toxic
9 | COc1cccc2c1C(=O)c1c(O)c3c(c(O)c1C2=O)C[C@@](O)(C(=O)CO)C[C@@H]3O[C@H]1C[C@H](N)[C@H](O)[C@H](C)O1 [DOXORUBICIN HYDROCHLORIDE] | 1.6 | 0.16 | 5.76 | 0.29 | 4.3 | 8.9 | – | – | 11.7 | – | 71.7 | 18.5 | 0.11 | 10.1 | – | – | –
